Source: ChEMBL document CHEMBL5154657, “Design, synthesis and biological evaluation of 1,5-disubstituted α-amino tetrazole derivatives as non-covalent inflammasome-caspase-1 complex inhibitors with potential application against immune and inflammatory disorders” (Eur J Med Chem, 2022)

Tests used:
Caspase-1 (Homo sapiens) = biological target: T1, Caspase-1 (Homo sapiens) (UniProt P29466); test: Inhibition of caspase 1 (unknown origin) assessed as enzyme residual activity using YVAD-AFC as substrate at 100 uM by fluorescence analysis
T1 sequence (whole entry): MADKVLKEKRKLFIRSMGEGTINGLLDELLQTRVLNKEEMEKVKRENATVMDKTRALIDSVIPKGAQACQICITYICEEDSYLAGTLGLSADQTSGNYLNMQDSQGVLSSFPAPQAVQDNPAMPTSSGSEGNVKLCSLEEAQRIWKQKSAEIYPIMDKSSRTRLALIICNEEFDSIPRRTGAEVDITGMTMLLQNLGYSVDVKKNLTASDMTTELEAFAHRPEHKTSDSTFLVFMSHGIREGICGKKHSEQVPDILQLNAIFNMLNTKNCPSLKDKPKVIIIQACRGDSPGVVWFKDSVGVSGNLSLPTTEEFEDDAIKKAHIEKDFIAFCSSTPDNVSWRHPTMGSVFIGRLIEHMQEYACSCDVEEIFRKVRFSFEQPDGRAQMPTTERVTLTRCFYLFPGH
Method in brief: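 Caspase-1 cleavage of an AFC-labelled peptide substrate is monitored over time by fluorescence (Ex/Em 400/505 nm). Residual enzyme activity is expressed as % with 100 μM compound, relative to an untreated control.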

Caspase-1 = biological target: T2, Caspase-1 (Homo sapiens, UniProt P29466); test: Inhibition of caspase 1 (unknown origin) using YVAD-AFC as substrate by fluorescence analysis
T2 sequence (P29466 whole entry): T1 sequence (whole entry)
Method in brief: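 Caspase-1 activity is followed as a time course of fluorescence from cleavage of an AFC-labelled peptide substrate (Ex/Em 400/505 nm). Compounds are tested as a 10-dose series with 3-fold serial dilution starting at 100 μM or 10 μM. IC50 is the concentration halving enzyme activity. Curves are fitted only when activity at the top concentration is below 60%.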

U-937 = test: Cytotoxicity against human U-937 cells assessed as reduction in cell viability at 10 to 100 nM after 48 hrs by MTT assay; type: toxicity, cell-based; conditions: u-937, 48 h, 0.1 µM, dose 10-100 nM
Method in brief: (§1)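 Human histiocytic lymphoma U937 cells are grown in RPMI 1640 with 10% FBS, penicillin and streptomycin at 37 °C under 5% CO₂. They are seeded at 10000 cells/well and exposed to compound from 1 nM to 100 μM for 48 h, with matched DMSO-only solvent controls. MTT (0.1 mg) is added for 4 h at 37 °C, cells are lysed, and A595 is read. Viability is given as % of control, as the mean of three independent experiments.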

[1] = Cytotoxicity against human U-937 cells assessed as reduction in cell viability at 100 uM after 48 hrs by MTT assay; type: toxicity, cell-based; conditions: read-out: INH; method in brief: as §1
[2] = Inhibition of LPS-induced IL-1beta secretion in human U-937 cells preincubated for 4 hrs with LPS followed by compound treatment for overnight by ELISA; type: functional, cell-based
Method in brief: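 U937 cells in RPMI 1640 with 10% FBS, differentiated with […] for 24h. Primed with LPS (1 μg/ml) for 4h, then compound added at graded concentrations, 10 μM down to 1 nM, overnight. Supernatants stored at −80 °C, and human IL-1β measured by sandwich ELISA. IC50 from regression of % inhibition against log concentration.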

[3] = Inhibition of LPS-induced IL-1beta secretion in human U-937 cells measured after 24 hrs by ELISA; type: functional, cell-based; conditions: U-937, 24 h
Method in brief: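 U937 human histiocytic lymphoma cells, grown in RPMI 1640 with 10% FBS, differentiated into macrophages with […] for 24h. Compound given at graded concentrations, 10 μM down to 1 nM, together with LPS (1 μg/ml) for 24h. Supernatants frozen at −80 °C, then IL-1β measured by sandwich ELISA. IC50 taken from regression of % inhibition against log concentration.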

| Structure (SMILES) | Activity (Caspase-1 (Homo sapiens)) [%] | IC50 (Caspase-1) [µM] | further results |
| --- | --- | --- | --- |
| O=C(O)CC(O)CN[C@@H](c1cccs1)c1nnnn1CCCC(=O)NCc1ccccc1 (stereo partly specified) | 49.6 | – | – |
| CC(C)(C)C[C@@H](NCC(O)CC(=O)O)c1nnnn1CCCC(=O)N1CCc2ccccc2C1 (stereo partly specified) | 9.71 | – | – |
| O=C(O)CC(O)CNC(c1nnnn1CCCC(=O)N1CCc2ccccc2C1)C1CC1 (stereo unspecified) | 90 | – | – |
| CC(C)(C)C(NCC(O)CC(=O)O)c1nnnn1CCCC(=O)N1CCc2ccccc2C1 (stereo unspecified) | 61.9 | – | – |
| COc1cc2c(cc1OC)CN(C(=O)CCCn1nnnc1C(NCC(O)CC(=O)O)C(C)(C)C)CC2 (stereo unspecified) | 96.7 | – | – |
| O=C(O)C[C@@H](O)CN[C@H](c1ccccc1)c1nnnn1CCCC(=O)NCc1ccccc1 | 63.3 | – | – |
| O=C(O)C[C@H](O)CN[C@@H](c1ccccc1)c1nnnn1CCCC(=O)NCc1ccccc1 | 62.4 | – | – |
| O=C(O)C[C@H](O)CN[C@H](c1cccs1)c1nnnn1CCCC(=O)NCc1ccccc1 | 69.8 | – | – |
| COc1cc2c(cc1OC)CN(C(=O)CCCn1nnnc1C(NCC(O)CC(=O)O)C1CC1)CC2 (stereo unspecified) | 80.6 | – | – |
| O=C(O)CC(O)CNC(c1nnnn1CCCC(=O)NCc1ccccc1)C1CC1 (stereo unspecified) | 77.1 | – | – |
| COc1cc2c(cc1OC)CN(C(=O)CCCn1nnnc1C(CC(C)(C)C)NCC(O)CC(=O)O)CC2 (stereo unspecified) | 9.49 | 14.6 | – |
| CC(C)(C)CC(NCC(O)CC(=O)[O-])c1nnnn1CCCC(=O)N1CCc2ccccc2C1.[Na+] (stereo unspecified) | 8.12 | 15.1 | Activity (U-937): Non-Toxic; cytotoxicity at 48 h, 100 µM [1]: 50%; IC50 [3]: 50.1 µM |
| CC(C)(C)CC(NCC(O)CC(=O)O)c1nnnn1CCCC(=O)NCc1ccccc1 (stereo unspecified) | 59.9 | – | – |

Continued, in another order:

| Activity (Caspase-1 (Homo sapiens)) [%] | IC50 (Caspase-1) [µM] | Structure (SMILES) | further results |
| --- | --- | --- | --- |
| 4.45 | – | CC(C)(C)C[C@H](c1nnnn1CCCC(=O)N1CCc2ccccc2C1)N(Cc1ccccc1)CC(O)CC(=O)O (stereo partly specified) | – |
| 3.9 | 12.7 | CC(C)(C)CC(c1nnnn1CCCC(=O)N1CCc2ccccc2C1)N(Cc1ccc(F)cc1)CC(O)CC(=O)O (stereo unspecified) | – |
| 2.47 | 12.1 | CC(C)CC(c1nnnn1CCCC(=O)N1CCc2ccccc2C1)N(Cc1ccccc1)CC(O)CC(=O)[O-].[Na+] (stereo unspecified) | Activity (U-937): Non-Toxic; cytotoxicity at 48 h, 100 µM [1]: 50%; IC50 [2]: 0.85 µM; IC50 [3]: 0.35 µM |
| 40.5 | – | O=C(O)CC(O)CN[C@H](c1ccccc1)c1nnnn1CCCC(=O)N1CCc2ccccc2C1 (stereo partly specified) | – |
| 2.06 | 20.7 | CC(C)CC(c1nnnn1CCCC(=O)N1CCc2ccccc2C1)N(Cc1ccc(F)cc1)CC(O)CC(=O)O (stereo unspecified) | – |
| 48 | 94.1 | O=C(O)CC(O)CNC(c1ccccc1)c1nnnn1CCCC(=O)N1CCc2ccccc2C1 (stereo unspecified) | – |
| 43.7 | 79.4 | CC(C)CC(NCC(O)CC(=O)O)c1nnnn1CCCC(=O)N1CCc2ccccc2C1 (stereo unspecified) | – |
| 77.8 | – | CC(C)C(NCC(O)CC(=O)O)c1nnnn1CCCC(=O)N1CCc2ccccc2C1 (stereo unspecified) | – |
| 29 | – | O=C(O)CC(O)CN[C@@H](c1cccs1)c1nnnn1CCCC(=O)N1CCc2ccccc2C1 (stereo partly specified) | – |
| 48.6 | – | O=C(O)CC(O)CN[C@@H](c1ccccc1)c1nnnn1CCCC(=O)N1CCc2ccccc2C1 (stereo partly specified) | – |
| 2.91 | 10.3 | CC(C)(C)CC(c1nnnn1CCCC(=O)N1CCc2ccccc2C1)N(Cc1ccccc1)CC(O)CC(=O)O (stereo unspecified) | – |
| 37.2 | – | O=C(O)CC(O)CN[C@H](c1cccs1)c1nnnn1CCCC(=O)N1CCc2ccccc2C1 (stereo partly specified) | – |
| 77.2 | – | O=C(O)CC(O)CNC(c1cccs1)c1nnnn1CCCC(=O)N1CCc2ccccc2C1 (stereo unspecified) | – |
